Bioassay records from PubChem BioAssay.
KCNQ1 inh: blocks the human KCNQ1 potassium channel. CHO-K1 KCNQ1, FluxOR thallium flux fluorescence; hits give high values. B-score at 10 µM. 1.3% of 310,000 active. AID 2642;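 active means compounds whose thallium flux B-score, printed positive for inhibition, exceeds three library SD while starting fluorescence stays within three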;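 further: channel opened by potassium depolarization with thallium stimulus after 20 min compound exposure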
hERG protect: shields human hERG channel from block by proarrhythmic agents | Q12809 | CHO-hERG, FluxOR thallium flux, dofetilide IC70 present | activation (rescue from dofetilide block), less the hit threshold, % at 10 µM | 0.51% of 310,000 active;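 active means activation above the mean of controls blocked by dofetilide plus 5 SD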;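 further: thallium influx through hERG after potassium depolarization seen as dye fluorescence rise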
KCNK9 inh: inhibitors of human KCNK9 two-pore domain potassium channel | B-score at 10 µM | 1.2% of 310,000 active | HEK293 KCNK9, FluxOR thallium flux fluorescence; hits give low values | AID 488922 | Q9NPC2;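 active means ratio B-score over 3 SD below the library mean, with starting fluorescence within 5 SD of its mean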;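 further: negative B-score means less thallium flux so channel inhibition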
Target sequence (Q9NPC2 whole entry, looked up, the tested form may be a part): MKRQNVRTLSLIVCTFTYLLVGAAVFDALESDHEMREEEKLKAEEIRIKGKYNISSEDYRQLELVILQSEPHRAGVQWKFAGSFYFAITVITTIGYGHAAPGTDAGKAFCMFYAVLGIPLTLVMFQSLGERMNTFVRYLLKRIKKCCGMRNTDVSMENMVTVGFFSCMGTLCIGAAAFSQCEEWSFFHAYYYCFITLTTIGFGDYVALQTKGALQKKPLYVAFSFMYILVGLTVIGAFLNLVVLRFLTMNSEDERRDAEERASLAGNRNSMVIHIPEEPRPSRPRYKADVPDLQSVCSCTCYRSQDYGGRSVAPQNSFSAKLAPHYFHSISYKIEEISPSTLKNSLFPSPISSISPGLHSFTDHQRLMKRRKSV
KCNK3 inh: human KCNK3 channel inhibition, primary screen; B-score at 10 µM; CHO-KCNK3 thallium flux, FluxOR fluorescence; hits give low values; 0.84% of 340,000 active; O14649; AID 602410;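 active means B-score under library mean minus 4 SD, starting fluorescence ratio at most library mean plus 5 SD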;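 further: more negative B-score means stronger inhibition of thallium flux through KCNK3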
KCNQ1 act: potentiates or activates the human KCNQ1 potassium channel; CHO-K1 KCNQ1, thallium flux FluxOR fluorescence; hits give high values; B-score at 10 µM; 0.35% of 310,000 active; AID 2648; P51787;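 active means fluorescence ratio B-score, a plate-corrected score, at least three library SD, with initial intensity B-score within 5 SD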
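System: Stable KCNQ1 CHO-K1 line | Incubation: 90 min dye loading and 20 min compound exposure, both at room temperature | Measure: Ratio B score | Medium: Assay buffer for compound exposure, DMSO matched across wells | Compound dosing: Single-concentration screen | Probe or stimulus: K+/Tl+ depolarizing stimulus | Measured by: Kinetic FluxOR fluorescence, 10 s baseline plus 110 s post-stimulus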
Kir21 inh: blocks the mouse Kir2.1 inward-rectifier potassium channel. P35561. HEK293-Kir2.1, FluxOR thallium flux fluorescence; hits give low values. B-score at 10 µM. 0.85% of 310,000 active. AID 1672;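 active means fluorescence ratio B-score at or below minus 3 SD of library scores, with starting-brightness B-score within 2 SD, cut at about -4.2 in these data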;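 further: channel flux triggered by added potassium and thallium sulfate stimulus; B-score of peak minus minimum fluorescence over baseline after thallium stimulus; more negative B-score means stronger Kir2.1 block with less thallium influx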
KCNK9 block conf: confirmation of human KCNK9 potassium channel inhibitors | shares compounds with KCNK9 inh | HEK293 KCNK9 cells, FluxOR thallium flux fluorescence | 43% of 4,900 active | inhibition, % at 10 µM;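 active means thallium signal inhibited by more than 5 SD of the compound-free buffer control wells, on both duplicate plates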;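 further: 0% = assay buffer control wells without compound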
Kir2-1 spec: selectivity of KCNK9 modulators against mouse Kir2.1 | shares compounds with KCNK9 inh | Kir2.1 cells, FluxOR thallium flux fluorescence | inhibition, % at 10 µM | 4% of 4,900 active;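 active means thallium signal drop more than 5 SD beyond the mean of the no-compound control wells, seen in both duplicate plates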;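 further: signal is fluorescence rise after thallium addition divided by baseline fluorescence; plate controls were assay buffer only for no effect and full block by chlorpromazine control for full effect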
KCNK9 uninduced: second counter-screen for KCNK9 modulators: effect in non-induced cells; shares compounds with KCNK9 inh; non-induced KCNK9-HEK293, FluxOR thallium flux; inhibition, % at 10 µM; 40% of 4,900 active;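 active means thallium signal drop beyond 5 SD of the untreated control mean, on both duplicate plates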;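 further: plate controls were buffer only IC0 wells for no effect and SID17386958 at its maximal inhibitory level for full effect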
Active calls of the source: *; i = inactive; · = not tested or not shown; ! = a repeat was not active. Shown are actives, neighbours in structure and some others; about 3.7% of the full set was active somewhere.

SMILES	KCNQ1 inh	hERG protect	KCNK9 inh	KCNK3 inh	KCNQ1 act	Kir21 inh	KCNK9 block conf	Kir2-1 spec	KCNK9 uninduced
CCCCOC(=O)Nc1ccccc1C(N)=O	i	-10	i	i	i	-0.33	·	·	·
CN(C[C@H](Cc1ccccc1)N(C[C@@H](Cc1cccc2ccccc12)N(CCc1ccccc1)N=O)N=O)N=O	i	-5	-8.5*	i	i	1.3	i	i	38%*
C=CCc1ccccc1OCC(O)CN1CCN(CCN2C(=O)c3cccc4cccc(c34)C2=O)CC1 (stereo not drawn)	i	-31	i	i	i	-2.2	i	i	i
N#Cc1ccc(-c2cccnc2)nc1SCc1ccc(Cl)c(Cl)c1	i	-4	i	i	i	3	·	·	·
COc1ccccc1CCNC(=O)C(=O)NCC1OCCN1C(=O)c1ccc(Cl)cc1 (stereo not drawn)	i	-12	i	i	i	0.84	·	·	·
CN(C)CCCN1c2ccccc2Sc2ccc(C(F)(F)F)cc21	i	-15	i	i	i	-5.1*	·	·	·
Cc1cccc(Oc2ccc(S(=O)(=O)N3CCCCC3)cc2N)c1	i	-23	-10*	i	i	0.65	50%*	i	31%*
COC(=O)c1cc(=O)n(CCc2ccccc2F)c(=Nc2ccc(F)c(Cl)c2)s1	i	-3	-14*	i	i	2.2	44%*	i	36%*
CCOC(=O)c1c(C)[nH]c(N=Nc2cccc(OC)c2)c1C	i	-19	-12*	i	i	-0.7	62%*	i	i
Cc1cc(-c2ccc(S(=O)(=O)N3CCN(C)CC3)s2)on1	i	-5	i	i	i	-0.89	·	·	·
CCOC(=O)[C@@H]1[C@H]2COc3ccccc3[C@@H]2N2C(=O)N(c3cccc(Cl)c3)C(=O)[C@@]12C	i	-14	-12*	i	i	-0.07	56%*	i	35%*
CC1SCC(NC(=O)c2ccc(Cl)cc2)CS1 (stereo not drawn)	i	-9	-14*	i	i	-0.12	i	i	24%*
O=C(CCCCCN1C(=O)[C@@H]2Cc3ccccc3CN2C1=O)NCCc1ccccc1	i	-14	i	i	i	-2.4	·	·	·
O=C(/C=C/c1ccccc1)c1ccc2c(c1)OCO2	i	-7	i	i	i	1.1	·	·	·
COc1ccc(CSCC(=O)Nc2ccccc2SC)cc1	i	-5	i	i	i	-2.8	i	i	i
CC(C(=O)N1CCc2ccccc21)N1CCN(c2cccc(C(F)(F)F)c2)CC1 (stereo not drawn)	i	-10	i	i	i	0.24	i	i	i
N#Cc1ccsc1NC(=O)CN(Cc1ccccc1)Cc1ccccc1	6*	-7	-17*	i	i	-4.8*	68%*	i	59%*
CCOC(=O)CSc1nc2c(sc(=S)n2-c2ccc(OCC)cc2)c(=O)[nH]1	i	-8	i	i	i	0.3	·	·	·
Cn1cnc([N+](=O)[O-])c1Sc1ncn[nH]1	i	0	i	i	i	-0.47	·	·	·
COc1ccc(C=O)cc1CN1CCCN(Cc2ccc(Cl)cc2)S1(=O)=O	i	-3	i	i	i	-1.3	·	·	·
Cc1ccc(/C=N/Nc2nc(C(C)(C)C)cs2)o1	i	10*	i	i	18*	-1.2	i	i	i
CCCCCCCCCCCCCCCCn1cc[n+](C)c1	10*!	-37	-12*!	-12*!	i	-3.9	62%*	44%*	26%*
Cc1ccc(C)c(OCc2cc(C(=O)N3CC[C@@H]4CCCC[C@H]4C3)no2)c1	i	-13	i	i	i	0	i	i	24%*
COc1ccc(C(C)=O)cc1CSc1nc(C)cc(C)n1	i	-13	i	i	i	0.47	·	·	·
COc1ccc(C(=O)CC2(C(=O)O)CCCCC2)cc1	i	-6	i	i	i	0.77	·	·	·
SMILES	KCNQ1 inh	hERG protect	KCNK9 inh	KCNK3 inh	KCNQ1 act	Kir21 inh	KCNK9 block conf	Kir2-1 spec	KCNK9 uninduced
O=S(=O)(c1ccccc1)N(CC(O)Cn1c2ccccc2c2ccccc21)c1ccccc1 (stereo not drawn)	i	-13	-11*	i	i	-0.48	40%*	i	25%*
Cc1ccnc(Nc2nc(-c3c(C)nc4sccn34)cs2)c1	i	-14	-17*	i	i	4	40%*	i	28%*
COC(=O)c1cc2sccc2n1Cc1nc(-c2ccc(OC)cc2)oc1C	i	-12	i	i	i	0.37	·	·	·
Cc1ccc(S(=O)(=O)N2CCN(C(=O)c3cc(S(=O)(=O)N4CCOCC4)c(Cl)cc3Cl)CC2)cc1	·	·	·	i	·	·	·	·	·
COc1ccc(Cn2c(=O)[nH]c3cc(C(=O)NCCc4ccc(S(N)(=O)=O)cc4)ccc3c2=O)cc1	i	-4	i	i	i	2	·	·	·
COc1ccc(N(CCCN2C(=O)c3cccc4cccc(c34)C2=O)C(=O)c2cccnc2)cc1	i	-8	i	i	i	-0.2	i	i	i
COc1ccc(OC)c(C(=O)NC(CC(N)=O)c2ccc(N3CCC(Cc4ccccc4)CC3)c([N+](=O)[O-])c2)c1 (stereo not drawn)	i	-16	-11*	i	i	-1.8	55%*	i	i
C=CCNC(=O)/C(C#N)=C/c1ccccc1[N+](=O)[O-]	i	-11	i	i	i	2.1	·	·	·
N#Cc1cccc(NC(=O)NCCc2c[nH]c3ccccc23)c1	i	-8	i	i	i	0.08	·	·	·
O=C(CSc1nc2ccsc2c(=O)n1Cc1ccccc1)NCC1CCCO1 (stereo not drawn)	i	-12	i	i	i	-1.2	·	·	·
O=C(CCc1ccc(Oc2cc([N+](=O)[O-])cc([N+](=O)[O-])c2)cc1)N1CCCCCC1	i	-7	-10*	i	i	0.02	46%*	i	i
CC(C)(C)C1=NN(c2ccc([N+](=O)[O-])cc2)C(c2ccccc2)C1 (stereo not drawn)	9*	-2	-8.8*	i	i	2	44%*	i	48%*
COc1ccc(NC(=S)N/N=C/c2cccn2Cc2ccccc2F)cc1	i	-6	i	i	i	2.5	·	·	·
O=C(c1cccs1)C1CCCN(Cc2nc(Cc3ccccc3F)no2)C1 (stereo not drawn)	i	-10	i	i	i	-1.2	i	i	i
Clc1cccc(CSc2nccn2-c2ccccc2)c1	i	-14	i	i	i	-7.8*	i	i	i
